This note sets out measurements from publication PMC8928501 (ACS Omega, 2022).

For the test, the target named is human transferrin (Tf) (Homo sapiens, UniProt P02787). Briefly: isothermal titration calorimetry. It counts as binding. The essentials:
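Human transferrin in the sample cell, stated as 25 μM in one place and 20 μM in another; dialyzed and degassed before loading. Test compound at 200 μM in the syringe, added by automated titration after an initial dummy injection. Binding isotherm fitted to a two-site model to obtain the thermodynamic parameters.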
On the technique in general: Isothermal titration calorimetry measures the heat released or taken up as one component is titrated into another.

SMILES strings stand for the structures.

Sequence of human transferrin (Tf) (P02787 20-698): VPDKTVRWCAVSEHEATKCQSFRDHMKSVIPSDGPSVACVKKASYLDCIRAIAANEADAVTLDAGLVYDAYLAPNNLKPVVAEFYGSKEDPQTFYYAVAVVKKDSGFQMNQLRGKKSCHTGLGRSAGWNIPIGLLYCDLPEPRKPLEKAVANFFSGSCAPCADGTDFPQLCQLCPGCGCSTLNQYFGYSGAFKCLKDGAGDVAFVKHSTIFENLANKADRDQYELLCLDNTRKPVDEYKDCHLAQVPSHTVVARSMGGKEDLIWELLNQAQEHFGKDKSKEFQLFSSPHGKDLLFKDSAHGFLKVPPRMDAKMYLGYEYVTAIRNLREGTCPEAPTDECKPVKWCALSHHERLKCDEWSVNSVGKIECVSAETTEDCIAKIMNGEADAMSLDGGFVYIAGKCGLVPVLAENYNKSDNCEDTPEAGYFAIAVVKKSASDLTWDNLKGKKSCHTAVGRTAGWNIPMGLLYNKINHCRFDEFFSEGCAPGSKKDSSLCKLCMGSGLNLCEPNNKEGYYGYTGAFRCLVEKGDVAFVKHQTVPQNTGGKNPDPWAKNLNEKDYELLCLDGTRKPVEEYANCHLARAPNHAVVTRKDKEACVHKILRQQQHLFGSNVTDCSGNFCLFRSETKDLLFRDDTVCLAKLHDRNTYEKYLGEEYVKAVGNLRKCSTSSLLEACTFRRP

By Kd is commonly meant the equilibrium constant for the complex coming apart. A lower Kd goes with a tighter complex. The compound `CNCCC(Oc1ccc(C(F)(F)F)cc1)c1ccccc1` (stereo not shown) [Fluoxetine] had a Kd of 6.9 µM.
